# Shown are actives, neighbours in structure and some others; about 2.9% of the full set was active somewhere.
# HTRA1 inh: HTRA1 serine protease inhibitors, primary screen, biochemical, fluorescence polarization, HTS; Q92743; recombinant HTRA1, FP-rhodamine activity-based probe; inhibition, % at 5.96 µM; 340,000 tested, 0.5% active; AID 504803, 2011; in the data active means inhibition above about 36%
# SIAE primary: human SIAE inhibitors, primary screen, biochemical, fluorescence polarization, FP-Rh probe, 1536-well HTS; AID 1053197, 2014; inhibition, % at 9.66 µM; 370,000 tested, 0.69% active; SIAE FP-Rh probe binding;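 active means inhibition above a cutoff: mean of compounds within the control limits plus 3 SD of those, cut at about 17% in these data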
# ATG4B inhibitor: ATG4B protease inhibitors, primary screen, biochemical, fluorescence, uHTS | 340,000 tested, 0.51% active | ATG4B cleavage of LC3-PLA2, NBD-HPC fluorescence, 1 h | Cysteine protease ATG4B (Homo sapiens), Q9Y4P1 | AID 504462, 2011 | inhibition, % at 8.33 µM; in the data active means inhibition above about 40%
# PRMT1 FP inh: PRMT1 methyltransferase inhibitors, primary screen, biochemical, fluorescence polarization. AID 652257, 2013. inhibition, % at 2.79 µM. Protein arginine N-methyltransferase 1 (Homo sapiens), Q99873. 370,000 tested, 1.3% active. recombinant PRMT1, activity-based probe fluorescence polarization;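 active means inhibition above about 21% made by adding two undisclosed values, limit read from the data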
# Target sequence (Q99873 whole entry, looked up): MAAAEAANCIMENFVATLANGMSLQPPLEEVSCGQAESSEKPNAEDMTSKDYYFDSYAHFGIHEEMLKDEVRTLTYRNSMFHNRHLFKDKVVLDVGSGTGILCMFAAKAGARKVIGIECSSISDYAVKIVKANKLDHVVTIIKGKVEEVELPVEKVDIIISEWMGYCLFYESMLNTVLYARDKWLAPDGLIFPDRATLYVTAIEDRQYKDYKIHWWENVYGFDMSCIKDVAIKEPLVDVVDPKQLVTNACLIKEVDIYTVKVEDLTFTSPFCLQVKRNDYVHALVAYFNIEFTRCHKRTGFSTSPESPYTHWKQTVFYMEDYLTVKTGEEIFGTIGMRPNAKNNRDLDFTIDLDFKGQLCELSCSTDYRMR
# TCR CD3 inh: inhibitors of human TCR-CD3 interaction, primary screen, biochemical, fluorescence, TAMRA-labeled TCR probe | inhibition, % at 9.4 µM | 360,000 tested, 0.37% active; in the data active means inhibition above about 19%;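 further: recombinant mutant TCR 2C K166C tagged with TAMRA read by polarization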
# ABHD4 inh: ABHD4 inhibitors, primary screen, biochemical, fluorescence polarization, mouse | (Lyso)-N-acylphosphatidylethanolamine lipase (Mus musculus), Q8VD66 | purified mABHD4, FP-Rh probe fluorescence polarization | inhibition, % at 8.92 µM | 370,000 tested, 0.54% active | AID 720543, 2013;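 active means inhibition exceeding the mean over every tested compound plus 3 SD, cut at about 30% in these data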
#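 Assay system: wild-type mouse ABHD4 protein; compound: single nominal dose of 8.92 µM, 0.89% DMSO final; schedule: 45 min + 60 min at 25 °C; measured by: FP readout, ex 525 nm / em 598 nm; evaluation: % inhibition of FP-Rh probe binding versus controls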
# PRMT1 inh conf: PRMT1 methyltransferase inhibitors, confirmation, biochemical, fluorescence polarization, triplicate. shares compounds with PRMT1 FP inh. recombinant His-PRMT1, activity-based probe fluorescence polarization. inhibition, % at 2.79 µM. 3,300 tested, 42% active. AID 687036, 2013;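 active means mean inhibition across replicates above the hit cutoff derived for the earlier primary screen, cut at about 22% in these data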
# Hits are given with their value; – = inactive; · = not tested or not shown.
SMILES,HTRA1 inh,SIAE primary,ATG4B inhibitor,PRMT1 FP inh,TCR CD3 inh,ABHD4 inh,PRMT1 inh conf
COC(=O)C1CN(Cc2cn(Cc3ccccc3)nn2)CCS(=O)(=O)N1Cc1ccc(OC)cc1 (configuration not stated),·,–,·,–,·,–,·
CCCCCNC(=O)C(c1cccc2ccccc12)n1c(=O)c(-c2ccco2)nc2ccccc21 (configuration not stated),·,–,·,31.8,–,–,–
Cc1cnc(NC(=O)CCCc2nc3ccccc3s2)s1,–,–,–,49,–,–,–
COc1ccc(-c2cn(Cc3ccc([N+](=O)[O-])cc3)nn2)cc1,–,–,–,–,–,–,·
O=C(c1cnn2c(C(F)(F)F)cc(-c3cccs3)nc12)N1CCCC1,–,–,–,–,–,–,·
O=C(C=Cc1ccc(OCc2ccccc2)cc1)c1c(F)cccc1F,·,–,·,–,–,–,·
COc1cccc(-c2cc3nc(-c4ccccc4)cc(N4CCN(C(=O)c5ccoc5)CC4)n3n2)c1,–,–,·,–,–,–,·
Cc1noc(/C=C/c2ccco2)c1S(=O)(=O)N1CCC(C(=O)NC(C)c2ccccc2)CC1 (configuration not stated),–,–,–,–,–,–,·
O=c1c2ccccc2sn1-c1ccc(S(=O)(=O)N2CCCC2)cc1,–,–,–,95,–,–,97
CN(CCOC(=O)CSc1ccccc1)C1CN(Cc2cn(Cc3ccccc3F)nn2)S(=O)(=O)C1 (configuration not stated),·,–,·,–,·,–,·
Cc1c(Cl)cccc1NC(CC(=O)c1ccccc1)C(=O)OCC(=O)c1cccs1 (configuration not stated),–,–,–,62.9,–,–,–
COc1ccc(N2C(=O)CC(Sc3ccccc3C(=O)O)C2=O)c([N+](=O)[O-])c1 (configuration not stated),–,–,–,100,–,–,55
CCN(Cc1ccccc1)S(=O)(=O)CCNC(=O)c1ccccc1,–,–,–,32.5,–,–,–
Cc1[nH]c2ccccc2c1CC#N,–,–,–,–,–,–,·
O=C(O)c1cccc2c1C(=O)c1ccc(N3CCCC3)cc1S2(=O)=O,–,–,–,27,–,–,30
Cc1ccc(S(=O)(=O)/N=S(/c2ccccc2)C(C)C)cc1 (configuration not stated),–,–,–,35,–,–,70
O=C(CC1SC(=O)NC1=O)Nc1ccc(Cl)cc1 (configuration not stated),–,–,–,40.1,–,–,39.1
O=C(CSc1nnc(-c2ccccc2F)n1C1CC1)NC(=O)c1cccc([N+](=O)[O-])c1,–,–,–,–,–,–,·
COCCCNC(=O)c1oc(=O)c2ccccc2c1-c1ccc(C)cc1,·,–,·,–,·,–,·
Cc1cc(Br)cn2c(Cc3ccccc3)c(-c3ccco3)nc12,·,–,·,34.6,–,–,–
O=C(NCC1CC1)c1ccc2nc([C@@H]3O[C@H](CO)[C@H](O)[C@H](O)[C@H]3O)[nH]c2c1,·,–,·,–,–,–,·
COc1ccc(Cn2cc(CN3CC=CS3(=O)=O)nn2)cc1,·,–,·,–,·,–,·
CS/C(=N\S(=O)(=O)c1cccs1)NC(=O)CSc1nc2ccccc2s1,–,–,–,28.3,–,–,33.2
Cc1cccc(NC(=O)C2CCCN(c3nnc(-n4cccc4)s3)C2)c1C (configuration not stated),·,–,·,–,·,–,·
COC(=O)C1CN(Cc2cn(CCOC(C)=O)nn2)CCS(=O)(=O)N1Cc1ccc(OC)cc1 (configuration not stated),·,–,·,–,·,–,·
SMILES,HTRA1 inh,SIAE primary,ATG4B inhibitor,PRMT1 FP inh,TCR CD3 inh,ABHD4 inh,PRMT1 inh conf
COc1ccc(C2SCCN2C(=S)Nc2ccc(Cl)cc2)cc1 (configuration not stated),–,–,–,65.6,–,–,–
COc1ccc(-c2csc(=NCCO)n2-c2ccccc2)cc1,–,–,–,64,–,–,–
CCOC(=O)c1c(-c2ccco2)csc1NC(=O)COC(=O)c1cnc(C)cn1,–,–,–,36,–,–,–
COc1ccc2nc(N3C(=O)C(O)=C(C(=O)c4ccco4)C3c3ccc(C)o3)sc2c1 (configuration not stated),–,–,–,34.2,–,–,–
CCOC(=O)C1=C(O)/C(=C\c2ccc(CNC(=O)C(=O)Nc3ccccc3)o2)N=C1C,–,–,–,34,–,–,23
COc1ccccc1COC(=O)c1cccc(S(=O)(=O)N(C)Cc2ccccc2)c1,·,–,·,–,·,–,·
COc1ccc(S(=O)(=O)N2CCOCC2)cc1NC(=O)CSc1nnc(C2CC2)n1C1CC1,–,–,–,40,–,–,–
COC(=O)C(CC(=O)c1ccc(C)cc1)n1cccn1 (configuration not stated),–,–,–,–,–,–,·
O=C(NCc1cccc2ccccc12)C1CCCN(c2nc3ccccc3o2)C1 (configuration not stated),·,–,·,–,·,–,·
CC(C)n1ncc2c(C(=O)Nc3ccccc3SCC(N)=O)cc(C3CC3)nc21,–,–,·,79.5,–,–,–
COc1cc(/C=C2\SC(=O)N(CC(=O)Nc3ccccc3F)C2=O)cc(Cl)c1O,–,–,–,–,–,–,·
O=C(CSc1nccc(=O)[nH]1)Nc1ccc(F)c(Cl)c1,–,–,–,41.9,–,–,30.5
O=C(CN1CC[n+]2c(-c3cccs3)csc21)c1ccc(Br)cc1,–,–,–,25,–,–,42
Cc1ccc(/C=C/C(=O)c2ccccc2)cc1,–,–,–,–,–,–,·
CC(=O)Nc1c(-c2ccc(F)cc2)nc2ncccn12,·,–,·,–,·,–,·
O=C(On1c(-c2ccccc2)nc2ccccc2c1=O)c1ccco1,–,–,–,–,–,–,·
Cc1cccc(NC(=O)c2sc3nc4c(c(-c5cccs5)c3c2N)CN(C)CC4)c1,–,–,–,–,–,–,·
Cc1[nH]c2ccccc2c1/C=N/n1cnnc1,–,–,–,–,–,–,·
O=S1(=O)c2ccc(N3CC[C@@H](O)C3)cc2O[C@H]2CCN1C2,·,–,·,–,·,–,·
Cc1ccc(C)c2[nH]c(=O)c(CN(Cc3ccc4c(c3)OCO4)Cc3nnnn3Cc3ccco3)cc12,–,–,–,28,–,–,–
CCNc1nc(NCC)n2c(SCC(=O)Nc3ccccc3F)nnc2n1,–,–,–,27.1,–,–,–
COc1cccc(/C=C2\SC(=S)N(NC(=O)c3ccncc3)C2=O)c1,–,–,–,36.5,–,–,–
Cc1ccnc(NC(=S)N2CC3CN(c4cccc(C(F)(F)F)c4)CC3C2)c1 (configuration not stated),·,–,·,25.4,·,–,22.8
